Screening results (PubChem)
S1P1 ag-PAM: S1P1 (human) agonism or agonism potentiation. S1P1 CRE-bla cells, forskolin, beta-lactamase FRET, potentiator mode; S1P1 agonist co-added at EC20, 2 nM; 100% = saturating reference agonist, 0% = basal. P21453. activation, % at 9.5 µM. AID 449. 0.57% of 56,000 active;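 active means activation above a cutoff set at the mean activation of all tested compounds plus 3 SD, cut at about 54% in these data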;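 further: forskolin at 4 µM as EC80 and the EC20 agonist is SEW2871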
5HT1a antag: antagonists of human 5-HT1a serotonin receptor; P08908; CHO 5-HT1a Ga15 NFAT-bla reporter, antagonist mode; inhibition, % at 10 µM; 0.68% of 62,000 active;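 active means inhibition above the mean of all tested compounds plus 3 SD, cut at about 43% in these data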;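 further: receptor stimulated by 5-CT agonist at 100 nM near EC80; beta-lactamase reporter measured by ratiometric fluorescence of a cleavable substrate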
HTR1E agonist: activates the human 5-HT1E serotonin receptor; CHO 5-HT1E Ga15 NFAT-bla reporter, FRET; 0% DMSO wells, 100% control agonist wells; 0.69% of 65,000 active; activation, % at 6 µM;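 active means activation above a set limit, the screen-wide mean activation plus 3 SD, cut at about 8.5% in these data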
S1P3 agonist: S1P3 (human) receptor agonism. Q99500. 0.1% of 60,000 active. S1P3 NFAT-BLA reporter cells, FRET ratio; relative to 1 µM S1P, basal subtracted. AID 373. activation, % at 4.5 µM;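 active means activation above the screen-wide mean plus 3 SD, cut at about 4.5% in these data, passing the limit was not always enough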
Target sequence (Q99500 whole entry, looked up): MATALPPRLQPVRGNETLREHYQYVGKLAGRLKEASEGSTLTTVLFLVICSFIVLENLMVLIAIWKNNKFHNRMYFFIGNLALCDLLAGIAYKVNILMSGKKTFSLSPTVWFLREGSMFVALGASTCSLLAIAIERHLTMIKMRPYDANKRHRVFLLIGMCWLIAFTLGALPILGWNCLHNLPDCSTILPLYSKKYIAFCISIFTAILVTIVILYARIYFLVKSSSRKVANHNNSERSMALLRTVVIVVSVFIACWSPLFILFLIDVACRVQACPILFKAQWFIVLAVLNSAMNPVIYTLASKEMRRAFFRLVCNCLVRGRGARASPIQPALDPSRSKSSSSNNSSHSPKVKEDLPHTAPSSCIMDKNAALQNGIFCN
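Assay system: stable CHO line with human S1P3, Gα16, NFAT-BLA reporter; Detection: FRET β-lactamase substrate fluorescence, excitation 405 nm, 460/535 nm emission ratio, background-subtracted; Read-out: percent activation versus median 1 µM S1P response, basal-subtracted, per plate; Incubation: cells plated overnight, compound 4 h 37 °C, substrate 2 h RT.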
HTR1A agonist: 5-HT1a (human) receptor agonism. CHO 5-HT1a Ga15 NFAT-bla reporter, FRET ratio; 0% basal, 100% maximal reference agonist. activation, % at 10 µM. 0.56% of 65,000 active. AID 567;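 active means activation above the screen-wide mean activation plus 3 SD, cut at about 19% in these data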
5HT1E antag: antagonists of human 5-HT1E serotonin receptor; P28566; CHO 5-HT1E Ga15 NFAT-bla reporter, FRET, antagonist; inhibition, % at 6 µM; 0.99% of 65,000 active; AID 571;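 active means inhibition above a set limit, the mean inhibition across every tested compound plus 3 SD, cut at about 29% in these data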;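 further: signal is the 460 over 535 nm emission ratio of beta-lactamase substrate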
Large screens that a line does not name were inactive. Rows were chosen to be rich in hits. Some 3% of all compounds tested hit in one or more screens of this group.

O=C(Nc1ccc(S(=O)(=O)N2CCCCCC2)cc1)C1CCCO1 (stereo unspecified)	none
COc1ccc2c(c1)c(CCN1C(=O)c3ccccc3C1=O)cn2C(=O)c1ccco1	none
CCn1c(N2CCN(CC(=O)c3ccc(OC)cc3)CC2)nc2ccccc21	HTR1E agonist 18
COc1ccc(NS(=O)(=O)c2coc(C(N)=O)c2)cc1Cl	none
Cc1ccc2c(CC(=O)Nc3nc(C)cs3)coc2c1	none (no result: S1P1 ag-PAM, S1P3 agonist)
CCC(=O)N1CCc2cc(OC)c(OC)cc2C1COc1ccc(C(=O)OC)cc1 (stereo unspecified)	5HT1E antag 37 (no result: S1P1 ag-PAM, S1P3 agonist)
CCOC(=O)c1[nH]c2ccc(OC)cc2c1NC(=O)OC	none
COCCn1c(=O)[nH]c2cc(C(=O)NCCN3CCN(c4ccccc4F)CC3)ccc2c1=O	5HT1a antag 51.6 (no result: S1P1 ag-PAM, S1P3 agonist)
Cc1noc(C)c1S(=O)(=O)Nc1ccc(C(=O)N2CCc3ccccc3C2)cc1	none
S=C(Nc1ccccn1)c1ccccn1	5HT1E antag 33.1
COCCOc1ccc(C(F)(F)F)cc1Nc1nc2ccccc2o1	none
Cc1cc(C)cc(Nc2ncc3c(n2)CCCC3=O)c1	none
Cc1ccccc1-n1c(SCC(=O)c2cc(C)n(C)c2C)nnc1-c1ccncc1	none
Cc1ccc(-c2csc(N3CCC(NS(=O)(=O)c4ccc5c(c4)OCCO5)CC3)n2)cc1	S1P1 ag-PAM 107
O=C(c1cccs1)N(Cc1ccco1)Cc1cc2ccccc2[nH]c1=O	HTR1A agonist 51.5
CCn1c(N2CCN(CC(=O)Nc3cccc(C)c3C)CC2)nc2ccccc21	none
CCOC(=O)CSc1nc2c(sc(=S)n2Cc2ccco2)c(=O)n1-c1ccccc1	5HT1a antag 55 (no result: S1P1 ag-PAM, S1P3 agonist)
CCC(Oc1ccccc1)C(=O)N1CCN(c2ccccn2)CC1 (stereo unspecified)	none (no result: S1P1 ag-PAM)
Cn1c(-c2ccccc2)cc2c3no[n+]([O-])c3ccc21	5HT1a antag 44, 5HT1E antag 34
Cc1c(C(=O)OC2CCCC2)[nH]c2c1C(=O)CC(c1ccco1)C2 (stereo unspecified)	5HT1a antag 62, 5HT1E antag 85
O=C(Nc1nc(-c2ccccn2)cs1)c1ccc(Cl)s1	5HT1E antag 44.0
O=C(O)C1CCCCC1C(=O)NCCc1ccc(Cl)cc1 (stereo unspecified)	HTR1E agonist 21.3
CCCC(C)C(=O)Nc1ccc(C(N)=O)cc1 (stereo unspecified)	none
CCOC(=O)c1c(NC(=O)CSc2nnnn2C)sc(CC)c1C	none
Cc1cc2oc3c(c(=O)c2cc1C)C(c1cccc(Br)c1)N(Cc1ccco1)C3=O (stereo unspecified)	none
CC1(C)CC(=O)C(C=Nc2ccccc2)=C(O)C1	none
COc1cc(CN2CCN(c3cccc(C)c3C)CC2)cc(Br)c1O	HTR1E agonist 36.1
Cc1nnc(Sc2nc(Sc3nnc(C)s3)nc(N3CCN(C)CC3)n2)s1	5HT1a antag 77.6, 5HT1E antag 68.2
COc1ccc(-c2ccc(SCC(=O)N3CCOCC3)nn2)cc1OC	none
CCCS(=O)(=O)N1CCCC(C(=O)NCCN2CCC(Cc3ccccc3)CC2)C1 (stereo unspecified)	5HT1a antag 46
CCCCCCNc1cc2n(c(=O)n1)CCc1cc(OC)c(OC)cc1-2	5HT1E antag 39.1
O=C(CSc1nnc(-c2ccc(O)cc2)o1)N1CCOCC1	none
CCn1cc(C(=O)NCc2ccc(C)o2)c2cc(OC)c(OC)cc2c1=O	5HT1E antag 29
CC(C)c1ccccc1OCCCCCNCCO	none
CC(=O)CCc1ccc2oc(C(=O)O)c(C)c2c1	none
COc1ccc(CCNc2c(C)c(C)nc3ncnn23)cc1	S1P1 ag-PAM 134.4
COc1cc(C(=O)OCn2nnc3ccccc3c2=O)cc(OC)c1OC	none (no result: S1P1 ag-PAM, S1P3 agonist)
Cn1nnc2cc(C(=O)N3CCCCCC3)ccc21	none (no result: S1P1 ag-PAM, S1P3 agonist)
CCOc1cc(C2c3c(oc4cc(C)c(Cl)cc4c3=O)C(=O)N2Cc2ccco2)ccc1O (stereo unspecified)	HTR1E agonist 9.8
CC(CCc1ccccc1)NC(=O)CSc1nc(N)cc(N)n1 (stereo unspecified)	HTR1E agonist 58
Cc1cccc(-n2ncc3c(N(C)C4CCCCC4)ncnc32)c1	S1P1 ag-PAM 53.3
C=CCN1CCN(C(c2cc(OC)ccc2OC)c2nnnn2CC2CCCO2)CC1 (stereo unspecified)	none
COC(=O)/C=C/S(=O)(=O)c1ccc(NC(C)=O)cc1	5HT1a antag 82, 5HT1E antag 67
COc1ccc(/C=N\n2nnc3ccccc32)cc1	none
N#CCCN(C(=O)CN1C(=O)NC2(CCCC2)C1=O)c1ccccc1F	HTR1A agonist 82 (no result: S1P1 ag-PAM, S1P3 agonist)
COc1ccccc1N1CCN(CC(O)COc2cccc3ccccc23)CC1 (stereo unspecified)	none (no result: 5HT1a antag)
CCOc1cc(NC(=O)C2CC2)c(OCC)cc1NC(=O)c1cccnc1	none
CCCc1c(O)nc(SCCN(CC)CC)n(C(=O)c2ccccc2)c1=O	none
COc1cc(OC)cc(C(=O)N2c3ccc(F)cc3CCC2C)c1 (stereo unspecified)	HTR1E agonist 26
CCOC(=O)C1CCN(C(=O)c2cc3c(-c4ccc(OC)c(OC)c4)nn(C)c3s2)CC1	5HT1E antag 35.5
CSCCC(NC(=O)COc1ccccc1)C(=O)N1CCN(c2ccccc2F)CC1 (stereo unspecified)	none
COCCCNC(=O)CCn1c(=O)c2ccccc2n(CC(=O)Nc2c(C)cccc2C)c1=O	none
CCOC(=O)Nc1ccc2c(c1)ncn2C1CCCCC1	HTR1E agonist 39.1
CCC(=O)NCCc1cc2cc(C)c(C)cc2[nH]c1=O	HTR1A agonist 224
O=C(Oc1ccc2[nH]cc(CCN3C(=O)c4ccccc4C3=O)c2c1)c1ccco1	HTR1E agonist 38
COc1ccc(-n2nc3ccc(NS(C)(=O)=O)cc3n2)cc1Cl	S1P1 ag-PAM 102.9
CN1/C(=C\C(=O)c2ccco2)C(C)(C)c2ccccc21	none
Cc1cc(C)n(C(=O)CNC(=O)COc2ccccc2)n1	none
COc1ccccc1Oc1cc(C#N)c(C#N)cc1-n1nnc2ccccc21	5HT1a antag 49.1, S1P3 agonist 19.7
Oc1ccccc1-c1cc(-c2ccccc2Cl)[nH]n1	none
Cc1ccc(S(=O)(=O)Cn2nnnc2CN(Cc2ccco2)CC2CCCO2)cc1 (stereo unspecified)	none
Cc1c(C(=O)OCC(C)C)[nH]c2c1C(=O)CC(c1ccco1)C2 (stereo unspecified)	5HT1a antag 53, 5HT1E antag 69
COc1ccc(CN2CCC(C(=O)N3CCN(c4ccccc4F)CC3)CC2)cc1OC	none
COc1ccc(-n2ncc3c(N(C)C4CCCCC4)ncnc32)cc1	HTR1A agonist 30.7
CCOc1cc(CN2CCN(c3cccc(C(F)(F)F)c3)CC2)ccc1O	HTR1A agonist 20.1 (no result: S1P1 ag-PAM)
